Data published in ChEMBL document CHEMBL5131563, “Accelerated Identification of Cell Active KRAS Inhibitory Macrocyclic Peptides using Mixture Libraries and Automated Ligand Identification System (ALIS) Technology” (J Med Chem, 2022).
Values belong to the compound of their own block, whether it stands above or below them. *1 amine or outer side, *2 acyl side, *3 side chain or, on linkers, in order; H or OH if unused. Where a SMILES comes first, the peptide text is derived from it. Bridges are numbered along the chain shown (N, C = ends). [ ]: non-standard residue; d: D form. Phe(3,4,5-F3) = N[C@@H](Cc1cc(F)c(F)c(F)c1)C(=O)O; Pro(trans-3-OAllyl) = C=CCO[C@H]1CCN[C@@H]1C(=O)O; X2 = O=C([C@@H]1[C@H]2CC[C@H](C2)N1[*:1])[*:2]; Pro(3R-Ph) = O=C(O)[C@H]1NCC[C@@H]1c1ccccc1; Ala(4-thiazolyl) = N[C@@H](Cc1cscn1)C(=O)O; Bip = N[C@@H](Cc1ccc(-c2ccccc2)cc1)C(=O)O; X5 = C[C@H]1CCN([*:1])[C@@H]1C(=O)[*:2]; Ala(cPent) = N[C@@H](CC1CCCC1)C(=O)O; hPhe = N[C@@H](CCc1ccccc1)C(=O)O; Abu(4-CN) = N#CCC[C@H](N)C(=O)O; Aad = N[C@@H](CCCC(=O)O)C(=O)O; Cha = N[C@@H](CC1CCCCC1)C(=O)O; Ahp(2) = CCCCC[C@H](N)C(=O)O; Cba = N[C@@H](CC1CCC1)C(=O)O; Nva = CCC[C@H](N)C(=O)O

How the values were obtained:
[1] = target: GTPase KRas (Homo sapiens, UniProt P01116, G12D); test: Inhibition of recombinant biotinylated KRAS G12D mutant (unknown origin) assessed as inhibition of SOS-catalyzed nucleotide exchange preincubated for 60 mins followed by addition of human SOS protein and unlabeled GTP and measured after 60 mins by TR-FRET analysis
Outline: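 Biotinylated KRAS G12D was treated in EDTA buffer (1 h, RT), then loaded at 90 nM with 900 nM Bodipy-GDP and 15 nM Tb-streptavidin in Mg2+ buffer, HEPES pH 7.5 (6 h, RT). It was used at 1.5 nM assay solution with a 10-point, 3-fold DMSO compound series for 60 min at RT. A solution of 120 nM human SOS plus GTP was added for 60 min. The read-out was TR-FRET at 520/495 nm, normalized to DMSO and saturating-inhibitor controls, with a 4-parameter fit.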

[2] = Stability in human HeLa cell homogenate assessed as half life by LC-MS/MS analysis; type: ADME, cell-based
Outline: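 HeLa cells suspended at 1 × 10^6 cells/mL, probe-sonicated on ice until homogeneous, stored frozen at –20 °C. Peptides incubated with homogenate (1 × 10^6 cells/mL equivalent); peptide loss over time quantified by LC-MS/MS to derive t1/2.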

Sequence of GTPase KRas (P01116 whole entry G12D): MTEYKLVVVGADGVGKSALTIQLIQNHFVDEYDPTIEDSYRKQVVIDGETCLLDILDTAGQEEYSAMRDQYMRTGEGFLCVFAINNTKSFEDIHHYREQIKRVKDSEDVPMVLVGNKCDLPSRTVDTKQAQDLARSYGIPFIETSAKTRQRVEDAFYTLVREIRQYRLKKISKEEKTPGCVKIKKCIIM

Compound: CC[C@H](C)[C@@H]1NC(=O)[C@H](Cc2ccc(O)cc2)NC(=O)[C@H](CC(C)C)NC(=O)[C@@H]2CCCN2C(=O)[C@@H](NC(=O)[C@H](CCCNC(=N)N)NC(=O)[C@H](CCCNC(=N)N)NC(C)=O)CSSC[C@@H](C(=O)N[C@@H](CCCNC(=N)N)C(=O)N[C@@H](CCCNC(=N)N)C(N)=O)NC(=O)[C@H](C(C)C)NC(=O)[C@@H]2CCCN2C(=O)[C@H](CC(=O)O)NC(=O)[C@H](Cc2ccc(O)cc2)NC(=O)[C@H](CO)NC1=O (Ac-RRCPLYISYDPVCRR-NH2; disulfide 3-13)
- IC50 [1]: 54 nM
- half-life [2]: 23 min

Compound: CCC[C@@H]1NC(=O)[C@H](Cc2ccc(O)cc2)NC(=O)[C@H](CC(C)C)NC(=O)[C@@H]2CCCN2C(=O)[C@@H](NC(=O)[C@H](CCCNC(=N)N)NC(=O)[C@H](CCCNC(=N)N)NC(C)=O)CSSC[C@@H](C(=O)N[C@@H](CCCNC(=N)N)C(=O)N[C@@H](CCCNC(=N)N)C(N)=O)NC(=O)[C@H](C(C)C)NC(=O)[C@@H]2CCCN2C(=O)[C@H](CC(=O)O)NC(=O)[C@H](Cc2ccc(O)cc2)NC(=O)[C@H](CO)NC1=O (Ac-RRCPLY[Nva]SYDPVCRR-NH2; disulfide 3-13)
- IC50 [1]: > 11100 nM
- half-life [2]: 19 min

Compound: CC(=O)N[C@@H](CCCNC(=N)N)C(=O)N[C@@H](CCCNC(=N)N)C(=O)N[C@H]1CSSC[C@@H](C(=O)N[C@@H](CCCNC(=N)N)C(=O)N[C@@H](CCCNC(=N)N)C(N)=O)NC(=O)[C@H](C(C)C)NC(=O)[C@@H]2CCCN2C(=O)[C@H](CC(=O)O)NC(=O)[C@H](Cc2ccc(O)cc2)NC(=O)[C@H](CO)NC(=O)[C@H](CC2CCCC2)NC(=O)[C@H](CC2CCCCC2)NC(=O)[C@H](CC(C)C)NC(=O)[C@@H]2CCCN2C1=O (Ac-RRCPL[Cha][Ala(cPent)]SYDPVCRR-NH2; disulfide 3-13)
- IC50 [1]: > 11100 nM
- half-life [2]: 21 min

Compound: CC(=O)N[C@@H](CCCNC(=N)N)C(=O)N[C@@H](CCCNC(=N)N)C(=O)N[C@H]1CSSC[C@@H](C(=O)N[C@@H](CCCNC(=N)N)C(=O)N[C@@H](CCCNC(=N)N)C(N)=O)NC(=O)[C@H](C(C)C)NC(=O)[C@@H]2CCCN2C(=O)[C@H](CC(=O)O)NC(=O)[C@H](Cc2ccc(O)cc2)NC(=O)[C@H](CO)NC(=O)[C@H](CC2CCCC2)NC(=O)[C@H](Cc2ccc(O)cc2)NC(=O)[C@H](CC(C)C)NC(=O)[C@@H]2CCCN2C1=O (Ac-RRCPLY[Ala(cPent)]SYDPVCRR-NH2; disulfide 3-13)
- IC50 [1]: > 11100 nM
- half-life [2]: 23 min

Compound: CCC[C@@H]1NC(=O)[C@H](CCc2ccccc2)NC(=O)[C@H](CC(C)C)NC(=O)[C@@H]2CCCN2C(=O)[C@@H](NC(=O)[C@H](CCCNC(=N)N)NC(=O)[C@H](CCCNC(=N)N)NC(C)=O)CSSC[C@@H](C(=O)N[C@@H](CCCNC(=N)N)C(=O)N[C@@H](CCCNC(=N)N)C(N)=O)NC(=O)[C@H](C(C)C)NC(=O)[C@@H]2CCCN2C(=O)[C@H](CC(=O)O)NC(=O)[C@H](Cc2ccc(O)cc2)NC(=O)[C@H](CO)NC1=O (Ac-RRCPL[hPhe][Nva]SYDPVCRR-NH2; disulfide 3-13)
- IC50 [1]: > 11100 nM
- half-life [2]: 15 min

Compound: CC[C@H](C)[C@@H]1NC(=O)[C@H](CCc2ccccc2)NC(=O)[C@H](CC(C)C)NC(=O)[C@@H]2CCCN2C(=O)[C@@H](NC(=O)[C@H](CCCNC(=N)N)NC(=O)[C@H](CCCNC(=N)N)NC(C)=O)CSSC[C@@H](C(=O)N[C@@H](CCCNC(=N)N)C(=O)N[C@@H](CCCNC(=N)N)C(N)=O)NC(=O)[C@H](C(C)C)NC(=O)[C@@H]2CCCN2C(=O)[C@H](CC(=O)O)NC(=O)[C@H](Cc2ccc(O)cc2)NC(=O)[C@H](CO)NC1=O (Ac-RRCPL[hPhe]ISYDPVCRR-NH2; disulfide 3-13)
- IC50 [1]: 1390 nM
- half-life [2]: 37 min

Compound: CC[C@H](C)[C@@H]1NC(=O)[C@H](Cc2ccc(-c3ccccc3)cc2)NC(=O)[C@H](CC(C)C)NC(=O)[C@@H]2[C@H]3CC[C@H](C3)N2C(=O)[C@@H](NC(=O)[C@H](CCCNC(=N)N)NC(=O)[C@H](CCCNC(=N)N)NC(C)=O)CSSC[C@@H](C(=O)N[C@@H](CCCNC(=N)N)C(=O)N[C@@H](CCCNC(=N)N)C(N)=O)NC(=O)[C@H](C(C)C)NC(=O)[C@@H]2CCCN2C(=O)[C@H](CC(=O)O)NC(=O)[C@H](Cc2ccc(O)cc2)NC(=O)[C@H](CO)NC1=O (Ac-RRC[X2]L[Bip]ISYDPVCRR-NH2; disulfide 3-13)
- IC50 [1]: 201 nM

Compound: CC[C@H](C)[C@@H]1NC(=O)[C@H](Cc2ccc(-c3ccccc3)cc2)NC(=O)[C@H](CC(C)C)NC(=O)[C@@H]2CCCN2C(=O)[C@@H](NC(=O)[C@H](CCCNC(=N)N)NC(=O)[C@H](CCCNC(=N)N)NC(C)=O)CSSC[C@@H](C(=O)N[C@@H](CCCNC(=N)N)C(=O)N[C@@H](CCCNC(=N)N)C(N)=O)NC(=O)[C@H](C(C)C)NC(=O)[C@@H]2CCCN2C(=O)[C@H](CC(=O)O)NC(=O)[C@H](Cc2ccc(O)cc2)NC(=O)[C@H](CO)NC1=O (Ac-RRCPL[Bip]ISYDPVCRR-NH2; disulfide 3-13)
- IC50 [1]: 7 nM
- half-life [2]: 55 min

Second part, the compound after the results:

- IC50 [1]: 24 nM
Compound: CC[C@H](C)[C@@H]1NC(=O)[C@H](Cc2ccc(-c3ccccc3)cc2)NC(=O)[C@H](CC(C)C)NC(=O)[C@@H]2CCCN2C(=O)[C@@H](NC(=O)[C@H](CCCNC(=N)N)NC(=O)[C@H](CCCNC(=N)N)NC(C)=O)CSSC[C@@H](C(=O)N[C@@H](CCCNC(=N)N)C(=O)N[C@@H](CCCNC(=N)N)C(N)=O)NC(=O)[C@H](CCC#N)NC(=O)[C@@H]2CCCN2C(=O)[C@H](CC(=O)O)NC(=O)[C@H](Cc2ccc(O)cc2)NC(=O)[C@H](CO)NC1=O (Ac-RRCPL[Bip]ISYDP[Abu(4-CN)]CRR-NH2; disulfide 3-13)

- IC50 [1]: 2 nM
Compound: C=CCO[C@H]1CCN2C(=O)[C@@H](NC(=O)[C@H](CCCNC(=N)N)NC(=O)[C@H](CCCNC(=N)N)NC(C)=O)CSSC[C@@H](C(=O)N[C@@H](CCCNC(=N)N)C(=O)N[C@@H](CCCNC(=N)N)C(N)=O)NC(=O)[C@H](C(C)C)NC(=O)[C@@H]3CCCN3C(=O)[C@H](CC(=O)O)NC(=O)[C@H](Cc3ccc(O)cc3)NC(=O)[C@H](CO)NC(=O)[C@H]([C@@H](C)CC)NC(=O)[C@H](Cc3ccc(-c4ccccc4)cc3)NC(=O)[C@H](CC3CCC3)NC(=O)[C@H]12 (Ac-RRC[Pro(trans-3-OAllyl)][Cba][Bip]ISYDPVCRR-NH2; disulfide 3-13)

- IC50 [1]: 1 nM
Compound: CC[C@H](C)[C@@H]1NC(=O)[C@H](Cc2ccc(-c3ccccc3)cc2)NC(=O)[C@H](CC(C)C)NC(=O)[C@@H]2[C@@H](c3ccccc3)CCN2C(=O)[C@@H](NC(=O)[C@H](CCCNC(=N)N)NC(=O)[C@H](CCCNC(=N)N)NC(C)=O)CSSC[C@@H](C(=O)N[C@@H](CCCNC(=N)N)C(=O)N[C@@H](CCCNC(=N)N)C(N)=O)NC(=O)[C@H](C(C)C)NC(=O)[C@@H]2CCCN2C(=O)[C@H](CC(=O)O)NC(=O)[C@H](Cc2ccc(O)cc2)NC(=O)[C@H](CO)NC1=O (Ac-RRC[Pro(3R-Ph)]L[Bip]ISYDPVCRR-NH2; disulfide 3-13)

- IC50 [1]: 5 nM
Compound: CCCCC[C@@H]1NC(=O)[C@@H]2CCCN2C(=O)[C@H](CC(=O)O)NC(=O)[C@H](Cc2ccc(O)cc2)NC(=O)[C@H](CO)NC(=O)[C@H]([C@@H](C)CC)NC(=O)[C@H](Cc2ccc(-c3ccccc3)cc2)NC(=O)[C@H](CC(C)C)NC(=O)[C@@H]2CCCN2C(=O)[C@@H](NC(=O)[C@H](CCCNC(=N)N)NC(=O)[C@H](CCCNC(=N)N)NC(C)=O)CSSC[C@@H](C(=O)N[C@@H](CCCNC(=N)N)C(=O)N[C@@H](CCCNC(=N)N)C(N)=O)NC1=O (Ac-RRCPL[Bip]ISYDP[Ahp(2)]CRR-NH2; disulfide 3-13)

- IC50 [1]: 7 nM
Compound: CC[C@H](C)[C@@H]1NC(=O)[C@H](Cc2ccc(-c3ccccc3)cc2)NC(=O)[C@H](CC2CCC2)NC(=O)[C@@H]2[C@@H](c3ccccc3)CCN2C(=O)[C@@H](NC(=O)[C@H](CCCNC(=N)N)NC(=O)[C@H](CCCNC(=N)N)NC(C)=O)CSSC[C@@H](C(=O)N[C@@H](CCCNC(=N)N)C(=O)N[C@@H](CCCNC(=N)N)C(N)=O)NC(=O)[C@H](C(C)C)NC(=O)[C@@H]2CCCN2C(=O)[C@H](CC(=O)O)NC(=O)[C@H](Cc2ccc(O)cc2)NC(=O)[C@H](CO)NC1=O (Ac-RRC[Pro(3R-Ph)][Cba][Bip]ISYDPVCRR-NH2; disulfide 3-13)

- IC50 [1]: 43 nM
Compound: CC[C@H](C)[C@@H]1NC(=O)[C@H](Cc2ccc(-c3ccccc3)cc2)NC(=O)[C@H](CC(C)C)NC(=O)[C@@H]2CCCN2C(=O)[C@@H](NC(=O)[C@H](CCCNC(=N)N)NC(=O)[C@H](CCCNC(=N)N)NC(C)=O)CSSC[C@@H](C(=O)N[C@@H](CCCNC(=N)N)C(=O)N[C@@H](CCCNC(=N)N)C(N)=O)NC(=O)[C@H](CCCC(=O)O)NC(=O)[C@@H]2[C@@H](C)CCN2C(=O)[C@H](CC(=O)O)NC(=O)[C@H](Cc2ccc(O)cc2)NC(=O)[C@H](CO)NC1=O (Ac-RRCPL[Bip]ISYD[X5][Aad]CRR-NH2; disulfide 3-13)

- IC50 [1]: > 11100 nM
Compound: CC[C@H](C)[C@@H]1NC(=O)[C@H](Cc2ccc(O)cc2)NC(=O)[C@H](CC(C)C)NC(=O)[C@@H]2CCCN2C(=O)[C@@H](NC(=O)[C@H](CCCNC(=N)N)NC(=O)[C@H](CCCNC(=N)N)NC(C)=O)CSSC[C@@H](C(=O)N[C@@H](CCCNC(=N)N)C(=O)N[C@@H](CCCNC(=N)N)C(N)=O)NC(=O)[C@H](C(C)C)NC(=O)[C@@H]2CCCN2C(=O)[C@H](CC(=O)O)NC(=O)[C@H](Cc2cc(F)c(F)c(F)c2)NC(=O)[C@H](Cc2cscn2)NC1=O (Ac-RRCPLYI[Ala(4-thiazolyl)][Phe(3,4,5-F3)]DPVCRR-NH2; disulfide 3-13)
